This is an account of results in ChEMBL document CHEMBL1938247, “Synthesis and evaluation of inhibitors of bacterial drug efflux pumps of the major facilitator superfamily” (2011).

Assay [1] has as its system Streptomyces coelicolor. Kind of assay: Antibacterial activity against Streptomyces coelicolor at 25 ug/mL after 48 hrs. Format: functional, organism-based. In short, it runs like this: (§1)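 Strains: wild-type S. coelicolor, or PCR-targeted null mutants lacking cmlR1, cmlR2 or both. Inhibitors HPLC-purified before testing; inhibitor alone at 25 μg/mL also checked for intrinsic toxicity.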

The subject of assay [2] is Streptomyces coelicolor. The experiment in a line: Potentiation of chloramphenicol-induced antibacterial activity against Streptomyces coelicolor at 25 ug/mL after 48 hrs relative to control. The format is functional. In short, it runs like this: (§2)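 1 μL of a 10⁸ cfu/μL spore stock patched per plate; incubated at 30 °C. Strains: wild-type S. coelicolor, or PCR-targeted null mutants lacking cmlR1, cmlR2 or both. Reference efflux inhibitor MC-207,110 (Phe-Arg-β-naphthylamide) tested at the same 25 μg/mL.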

Assay [3] concerns Streptomyces coelicolor. The experiment in a line: Potentiation of chloramphenicol-induced antibacterial activity against cmlR1 and cmlR2-deficient Streptomyces coelicolor at 25 ug/mL after 48 hrs relative to control. The format is functional. An outline of the steps:
as §2

For assay [4], the system named is Streptomyces coelicolor. The experiment in a line: Inhibition of cmlR2 overexpressed in Streptomyces coelicolor assessed as potentiation of chloramphenicol-induced antibacterial activity measuring reduction in MIC of chloramphenicol at 25 ug/mL after 48 hrs relative to control. An outline of the steps:
(§3)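 The cmlR1/cmlR2 double-null S. coelicolor strain was engineered to over-express cmlR1 or cmlR2 from a strong constitutive promoter. Spores (1 μL of a 10⁸ cfu/μL stock) were patched on Difco nutrient agar with 25 μg/mL inhibitor and varying chloramphenicol, then incubated at 30 °C. The chloramphenicol MIC (μg/mL) was read, and fold-potentiation was taken relative to the MIC without inhibitor.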

Assay [5] concerns Streptomyces coelicolor. Kind of assay: Potentiation of chloramphenicol-induced antibacterial activity against cmlR2-deficient Streptomyces coelicolor at 25 ug/mL after 48 hrs relative to control. The format is functional. In short, it runs like this: as §2
Assay [6] concerns Streptomyces coelicolor. Kind of assay: Inhibition of cmlR1 overexpressed in Streptomyces coelicolor assessed as potentiation of chloramphenicol-induced antibacterial activity measuring reduction in MIC of chloramphenicol at 25 ug/mL after 48 hrs relative to control. An outline of the steps: as §3
Assay [7] deals with Streptomyces coelicolor. The experiment in a line: Antibacterial activity against cmlR1 and cmlR2-deficient Streptomyces coelicolor at 25 ug/mL after 48 hrs. The format is functional, organism-based. In short, it runs like this: as §1
Assay [8] relates to Streptomyces coelicolor. The experiment in a line: Antibacterial activity against cmlR1-deficient Streptomyces coelicolor at 25 ug/mL after 48 hrs. The format is functional, organism-based. An outline of the steps:
as §1

In assay [9] the test system is Streptomyces coelicolor. The experiment in a line: Antibacterial activity against Streptomyces coelicolor overexpressing cmlR1 at 25 ug/mL after 48 hrs. The format is functional, organism-based. In short, it runs like this: (§4)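 Host strains were the cmlR1/cmlR2 double-null S. coelicolor carrying cmlR1 or cmlR2 under a strong constitutive promoter, selected for hygromycin resistance. Growth was checked on Difco nutrient agar containing 25 μg/mL test compound alone, with plates kept at 30 °C.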

The test system of assay [10] is Streptomyces coelicolor. Kind of assay: Antibacterial activity against cmlR2-deficient Streptomyces coelicolor at 25 ug/mL after 48 hrs. The format is functional, organism-based. In short, it runs like this:
as §1

The subject of assay [11] is Streptomyces coelicolor. Kind of assay: Potentiation of chloramphenicol-induced antibacterial activity against Streptomyces coelicolor at 25 ug/mL after 48 hrs relative to MC-207,110. Format: functional. An outline of the steps:
as §2

Assay [12] relates to Streptomyces coelicolor. Kind of assay: Antibacterial activity against Streptomyces coelicolor overexpressing cmlR2 at 25 ug/mL after 48 hrs. Format: functional, organism-based. An outline of the steps:
as §4

Assay [13] has as its system Streptomyces coelicolor. The experiment in a line: Potentiation of chloramphenicol-induced antibacterial activity against cmlR1-deficient Streptomyces coelicolor at 25 ug/mL after 48 hrs relative to control. Format: functional. In short, it runs like this: as §2
Assay [14] deals with Streptomyces coelicolor. The experiment in a line: Antibacterial activity against Streptomyces coelicolor after 48 hrs. The format is functional.

Structures are written as SMILES. ≈ marks a conversion by molar mass, not a printed value. Calls of active or inactive are those of the source. The rule behind the calls is not given here. Where a SMILES comes first, the peptide text is derived from it. [ ]: non-standard residue; d: D form. The star is where a group is joined. ξ: configuration not given here. ξhPhe = NC(CCc1ccccc1)C(=O)O; βNA = c1ccc2cc(N*)ccc2c1 Where only a bound is given, the exact number is not on record here.

For `NCCCCC(=O)NC(CCc1ccccc1)C(=O)Nc1ccc2ccccc2c1` (stereo not drawn), the outcome in assay [1] was inactive. Also, the result in assay [2] was Active.
Consider `NCCC[C@@H](N)C(=O)OC(CCc1ccccc1)C(=O)Nc1ccc2ccccc2c1` (stereo partly drawn), for which, in assay [1], the result was inactive.
Turning to `NCCC[C@H](N)C(=O)N[C@H](CCc1ccccc1)C(=O)Nc1ccc2ccccc2c1`, the “fold change (FC)” value in assay [3] is 1.8; in [4], 7.3; in assay [5], 2.4; in assay [6], 3.5; in [2], 7.2; in assay [11], 3. Besides, the “fold change (FC)” value in assay [13] turned out to be 3.3. Besides, the outcome in assay [1], in [7], in [8], in assay [9], in assay [10] and in assay [12] was inactive. In [14], this compound showed an MIC of 9 µg/mL (≈ 21.5 µM).
Turning to `NCCC[C@@H](N)C(=O)NC(CCc1ccccc1)C(=O)NCc1ccccc1` (stereo partly drawn), the outcome in assay [1] was inactive. Moreover, in assay [2], the result was Active.
For `NCCC[C@@H](N)C(=O)NC(C(=O)Nc1ccc2ccccc2c1)c1ccccc1` (stereo partly drawn), the result in assay [1] was inactive. In addition, the result in assay [2] was Active.
The corresponding values for `CN(C(=O)[C@H](N)CCCN)C(CCc1ccccc1)C(=O)Nc1ccc2ccccc2c1` (stereo partly drawn) are “inactive” and “Active”.
In the case of `NCCC(=O)NC(CCc1ccccc1)C(=O)Nc1ccc2ccccc2c1` (stereo not drawn), the result in assay [1] was inactive. The outcome in assay [2] was Active.
In the case of `N=C(N)NCCC[C@H](NC(=O)[C@@H](N)Cc1ccccc1)C(=O)Nc1ccc2ccccc2c1` [PABETAN] (H-Phe-Arg-βNA), the result in [1] was inactive. Further, in assay [2], the “fold change (FC)” value is recorded as 2.6. For the same compound, the MIC in assay [14] stood at 25 µg/mL (≈ 56 µM).
On to `NCCCCCC(=O)NC(CCc1ccccc1)C(=O)Nc1ccc2ccccc2c1` (stereo not drawn), for which the outcome in assay [1] was inactive. Besides, the result in assay [2] was Active.
The like results for `NCCC[C@@H](N)C(=O)NC(CCc1ccccc1)C(=O)NC1CCCCC1` (stereo partly drawn) were, in that order, “inactive” and “inactive”.
Take `NCCC[C@@H](N)C(=O)NC(CCc1ccccc1)C(=O)Nc1cnc2ccccc2c1` (mixture of isomers): in [1], the outcome was inactive. In addition, the MIC in assay [14] is above 40 µg/mL.
For the compound `CC(C)C(NC(=O)[C@H](N)CCCN)C(=O)Nc1ccc2ccccc2c1` (stereo partly drawn), the result in assay [1] was inactive. The result in [2] was Active.
As for `NCCC[C@@H](N)C(=O)NC(C(=O)Nc1ccc2ccccc2c1)c1ccc([N+](=O)[O-])cc1` (stereo partly drawn), the outcome in [1] was inactive. In addition, the outcome in [2] was Active.
For `NCCC[C@H](N)C(=O)NC(CCc1ccccc1)C(=O)Nc1ccc2ccccc2c1` (mixture of isomers), in [1], the result was inactive. Besides, in assay [2], the “fold change (FC)” value came out at 6.5. In assay [14], the MIC is 10 µg/mL.
With `CC(C)(C)NC(=O)C(CCc1ccccc1)NC(=O)[C@H](N)CCCN` (stereo partly drawn), the outcome in assay [1] and in assay [2] was inactive.
For the compound `NCC(=O)NC(CCc1ccccc1)C(=O)Nc1ccc2ccccc2c1` (stereo not drawn) (H-Gly-[ξhPhe]-βNA), the result in [1] was inactive. For the same compound, in assay [2], the outcome was Active.
Regarding `NCCC[C@@H](N)C(=O)NC(C(=O)Nc1ccc2ccccc2c1)c1ccco1` (stereo partly drawn), the outcome in [1] was inactive.
Turning to `NCCC[C@H](N)C(=O)N[C@@H](CCc1ccccc1)C(=O)Nc1ccc2ccccc2c1`, in assay [1], the result was inactive. The “fold change (FC)” value in assay [2] is 5.9. This compound also registered an MIC in [14] of 11 µg/mL (≈ 26.3 µM).
Regarding `NCCC[C@@H](N)C(=O)NC(CCc1ccccc1)C(=O)Nc1ccc2ccccc2c1` (mixture of isomers), the outcome in assay [1] was inactive. Also, the “fold change (FC)” value in assay [2] is listed as 6.5. The compound also yielded an MIC in assay [14] of 10 µg/mL.
Regarding `CCCCNC(=O)C(CCc1ccccc1)NC(=O)[C@H](N)CCCN` (stereo partly drawn), the outcome in [1] and in [2] was inactive.
With `COc1ccc(C(NC(=O)[C@H](N)CCCN)C(=O)Nc2ccc3ccccc3c2)cc1` (stereo partly drawn), the outcome in assay [1] was inactive. Further, the outcome in assay [2] was Active.
As for `NCCC[C@H](N)C(=O)NC(CCc1ccccc1)C(=O)Nc1cnc2ccccc2c1` (mixture of isomers), the outcome in assay [1] was inactive. For the same compound, the MIC in assay [14] was above 40 µg/mL.

Usually MIC stands for the lowest concentration that inhibits growth of the organism. A high value points to weaker potency.
